For assay [1], the target named is Muscarinic acetylcholine receptor M2 (Cavia porcellus). The experiment in a line: M2 agonist activity estimated by depression of isolated guinea pig left atrium.
Assay [2] has as its target Muscarinic acetylcholine receptor. The experiment in a line: In vitro binding affinity for muscarinic receptor by displacing [3H]oxotremorine-M binding on rat brain homogenate. Type of assay: tissue-based. A digest of the protocol:
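Duplicate full curves of five drug concentrations over 3 decades, triplicate points. IC50 taken from hand-drawn log curves; Ki via Cheng–Prusoff.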

Assay [3] shares this target. The experiment in a line: In vitro binding affinity for muscarinic receptor by displacing [3H]quinuclidinyl benzilate binding on rat brain stem homogenate. Type of assay: tissue-based. A digest of the protocol:
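Two full curves, five test concentrations over 3 decades in triplicate. Hand-drawn log curves gave IC50; Ki by Cheng–Prusoff.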

Assay [4] addresses Muscarinic acetylcholine receptor M3 (Cavia porcellus).
The target in assay [5] is Muscarinic acetylcholine receptor. The experiment in a line: In vitro binding affinity for muscarinic receptor by displacing [3H]quinuclidinyl benzilate binding on rat brain homogenate. Type of assay: tissue-based. A digest of the protocol: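 Two concentration–response curves, five concentrations covering 3 decades, triplicates. IC50 estimated from hand-drawn log concentration–response curves and converted to Ki with Cheng–Prusoff equation.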

The target of assay [6] is T1, Muscarinic acetylcholine receptor M1 (Rattus norvegicus, UniProt P08482).
T1 sequence (P08482 whole entry): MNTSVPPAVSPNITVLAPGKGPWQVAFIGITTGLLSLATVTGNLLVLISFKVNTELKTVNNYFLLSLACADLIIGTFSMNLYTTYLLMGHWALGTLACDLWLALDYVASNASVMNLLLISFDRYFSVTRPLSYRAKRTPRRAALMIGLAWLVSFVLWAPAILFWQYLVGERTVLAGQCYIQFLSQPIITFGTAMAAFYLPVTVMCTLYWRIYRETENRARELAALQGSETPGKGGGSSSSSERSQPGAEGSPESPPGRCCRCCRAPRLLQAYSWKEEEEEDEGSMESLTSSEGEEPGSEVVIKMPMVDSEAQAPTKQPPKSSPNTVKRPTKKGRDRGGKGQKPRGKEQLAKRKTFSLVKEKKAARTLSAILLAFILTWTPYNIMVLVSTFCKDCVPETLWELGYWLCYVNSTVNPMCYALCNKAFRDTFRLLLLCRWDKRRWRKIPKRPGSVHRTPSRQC
The experiment in a line: M1 agonist activity estimated by rat superior cervical ganglion depolarization. Type of assay: functional, tissue-based.

Assay [7] concerns the target T1, Muscarinic acetylcholine receptor M1. The experiment in a line: In vitro binding affinity for muscarinic M1 receptor by displacing [3H]pirenzepine binding on rat brain homogenate. Type of assay: tissue-based. Put shortly: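 Two complete curves, five test concentrations spanning 3 decades, each in triplicate. IC50 read from hand-drawn log concentration–response curves, converted to Ki by Cheng–Prusoff.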

The species named for assay [8] is Rattus norvegicus. The experiment in a line: Ratio of binding affinity at [3H]quinuclidinyl benzilate binding on rat brain homogenate to [3H]- Oxotremorine-M binding on rat brain homogenate. Type of assay: functional. Put shortly: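 Ago ratio computed as Ki from [³H]QNB binding to whole rat brain homogenate divided by Ki from [³H]oxotremorine-M binding to whole rat brain homogenate.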

The species entered for assay [9] is Rattus norvegicus. The experiment in a line: Ratio of binding affinity at [3H]quinuclidinyl benzilate binding on rat brain stem homogenate to [3H]pirenzepine binding on rat brain homogenate.
A short description of assay [10]: In vitro binding affinity for muscarinic receptor by displacing[ H]Quinuclidinyl benzilate binding on rat brain stem homogenate. Type of assay: tissue-based. Put shortly: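 Rat brainstem homogenate; displacement of [3H]quinuclidinyl benzilate (0.12 nM). Five test concentrations in triplicate spanning 3 decades, two complete curves. IC50 read from hand-drawn log concentration–response curves and converted to Ki by Cheng–Prusoff using KD 9.7 pM from Scatchard analysis.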

Assay [11] addresses Muscarinic acetylcholine receptor M2 (Mus musculus) (UniProt Q9ERZ4). The experiment in a line: In vivo determination of peripheral M2 receptor mediated salivation, cholinergic side effect.
Assay [12] has the same target. The experiment in a line: In vivo determination of peripheral M2 receptor mediated hypothermia, cholinergic side effect.
For assay [13] the target is unchanged. The experiment in a line: In vivo determination of peripheral M2 receptor mediated tremor, cholinergic side effect.
Assay [14] has as its target T2, Muscarinic acetylcholine receptor M3 (Cavia porcellus, UniProt Q8VH26). The experiment in a line: In vitro ability to contract isolated guinea pig ileum was used to estimate M2/M3 agonist effect. Type of assay: functional, tissue-based.
For assay [15], the target named is T1, Muscarinic acetylcholine receptor M1. The experiment in a line: In vitro ability to depolarize isolated rat superior cervical ganglion was used to estimate their M1 agonistic effect. Type of assay: functional, tissue-based. Put shortly:
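Because the concentration–response curve is biphasic, EC50 is given as equal to or greater than the calculated value. Apparent efficacy (RM) is maximum effect relative to muscarine's maximum on separate ganglia. Values are means of three to seven separate experiments.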

For assay [16], the target named is T2, Muscarinic acetylcholine receptor M3. The experiment in a line: In vitro ability to contract isolated guinea pig ileum was used to estimate M3 agonist effect. Type of assay: functional, tissue-based.
Assay [17] concerns the target Muscarinic acetylcholine receptor. The experiment in a line: In vitro binding affinity for muscarinic receptors by displacing [3H]quinuclidinyl benzilate binding on rat brain stem homogenate. Type of assay: tissue-based.
A short description of assay [18]: In vitro binding affinity for muscarinic receptors by displacing [3H]quinuclidinyl benzilate binding on rat brain homogenate. Type of assay: tissue-based.

The source of these data is ChEMBL document CHEMBL1127749 (J Med Chem, 1994).

T2 sequence (Q8VH26 whole entry): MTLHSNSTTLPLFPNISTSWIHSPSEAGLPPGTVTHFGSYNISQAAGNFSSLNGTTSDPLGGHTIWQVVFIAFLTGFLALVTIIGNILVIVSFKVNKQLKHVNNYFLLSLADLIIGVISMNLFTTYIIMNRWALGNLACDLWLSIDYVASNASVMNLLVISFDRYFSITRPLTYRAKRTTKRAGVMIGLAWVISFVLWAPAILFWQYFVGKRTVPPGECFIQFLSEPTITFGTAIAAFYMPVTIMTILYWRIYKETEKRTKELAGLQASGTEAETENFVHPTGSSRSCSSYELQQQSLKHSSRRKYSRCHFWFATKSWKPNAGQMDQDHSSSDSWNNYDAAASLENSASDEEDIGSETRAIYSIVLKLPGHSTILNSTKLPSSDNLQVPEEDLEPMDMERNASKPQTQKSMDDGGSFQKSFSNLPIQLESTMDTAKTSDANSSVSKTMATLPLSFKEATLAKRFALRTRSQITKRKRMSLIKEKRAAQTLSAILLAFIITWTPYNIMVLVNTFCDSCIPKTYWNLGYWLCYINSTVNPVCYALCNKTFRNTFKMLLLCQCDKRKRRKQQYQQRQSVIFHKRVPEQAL

What is called EC50 is the concentration that produces a half-maximal response. What is called Ki is a dissociation constant, usually derived from enzyme kinetics or from competition with a known ligand. Higher therefore signals lower affinity. Consider `CCN1C(=O)CC2(CCN(C)CC2)C1=O`, for which the figures for the EC50 in assay [1], in [4] and in assay [6] were 400 nM, 430 nM and at least 1100 nM, respectively. Moreover, the Ki was found to be 14 nM in [2], 400 nM in [3], 690 nM in assay [5] and 400 nM in assay [7]. The figures for the Ratio in [8] and in assay [9] were 49 and 1, respectively.

As to `CCCCCCCn1nnc(C2=CCCN(C)C2)n1`, the Ki is 120 nM in [2], 140 nM in assay [5], 37 nM in assay [7] and 160 nM in assay [10]. Moreover, the Ratio in assay [8] is 1.2; in assay [9], 4.3.

In the case of `CCn1ncc(C2=CCCNC2)n1`, the values for the EC50 in [1], in assay [4] and in assay [6] were 270 nM, 770 nM and at least 650 nM, respectively. The Ki in [2] was found to be 3.7 nM; in assay [3], 170 nM; in assay [5], 290 nM; in assay [7], 120 nM. The values for the Ratio in assay [8] and in assay [9] were 78 and 1.4, respectively.

As usually defined, the ED50 is the midpoint of the dose-response relation. High values mean a need for a large dose, low ones an effect at a small dose. In the case of `C#CCn1ncc(C2CCCNC2)n1` (single isomer, unassigned; (+)), the values for the Ratio in [8] and in [9] were 44 and 0.2, respectively. The ED50 in assay [11] stood at 7 µmol/kg; in [12], 23 µmol/kg; in assay [13] it was 32 µmol/kg.

`C#CCn1ncc(C2CCCNC2)n1` (stereo in doubt; (-)-15c): the results for the Ratio in [8] and in assay [9] were 35 and 0.2, respectively. Besides, the ED50 in assay [11] was 20 µmol/kg; in [12] it was 11 µmol/kg; in [13] it was 41 µmol/kg.

As to `C=CCn1ncc(C2CCCNC2)n1` (racemic) [listing 1 of 2 here], the Ratio in assay [8] was determined as 36; in [9], 3. Moreover, the ED50 is 320 µmol/kg in assay [11], over 350 µmol/kg in assay [12] and over 350 µmol/kg in assay [13].

For `CCn1ncc(C2=CCCN(C)C2)n1`, the EC50 in assay [1] was over 51000 nM; in assay [4], 940 nM; in assay [6], over 1200 nM. Besides, the Ki was found to be 1.7 nM in assay [2], 61 nM in assay [3], 110 nM in [5] and 24 nM in [7]. Further, the Ratio in assay [8] amounted to 65; in assay [9], 2.5.

With `CCn1nnc(C2=CCCN(C)C2)n1` [ALVAMELINE], the Ki came out at 9.2 nM in [2], 340 nM in assay [3], 430 nM in assay [5] and 36 nM in assay [7]. The EC50 in assay [6] is at least 2000 nM. The ED50 in assay [11], in assay [12] and in [13] was over 120 µmol/kg each time.

Turning to `C=CCn1ncc(C2CCCNC2)n1` (racemic) [listing 2 of 2 here], the results for the EC50 in assay [1], in assay [14] and in assay [6] were 1100 nM, 4400 nM and over 2800 nM, respectively. Besides, the Ki in [2] amounted to 25 nM; in assay [3], 300 nM; in [5], 910 nM; in assay [7], 100 nM.

On to `CN1CCC=C(c2cnn(C)n2)C1`, for which the Ki in [2] came out at 0.78 nM; in assay [3], 160 nM; in [5], 280 nM; in assay [7], 35 nM. In addition, the EC50 in assay [4] is 130 nM; in assay [6] it was at least 430 nM. The Ratio was 360 in assay [8] and 4.5 in [9].

On to `CCn1nnc(C2=CCCNC2)n1`, for which the Ki in assay [2] stood at 23 nM; in assay [3], 280 nM; in [5], 1600 nM; in assay [7], 960 nM. Moreover, the EC50 in [15] is at least 3300 nM; in assay [16], 6400 nM.

Regarding `C=CCn1ncc(C2CCCNC2)n1` (single isomer, unassigned; (+)) [listing 1 of 2 here], the EC50 is 680 nM in assay [1], 4300 nM in assay [4] and over 3400 nM in assay [6]. Moreover, the Ki in [2] was found to be 45 nM; in assay [3], 330 nM; in assay [5], 190 nM; in [7], 210 nM.

In the case of `C=CCn1ncc(C2CCCNC2)n1` (stereo in doubt; (-)-15b), the results for the EC50 in assay [1] and in assay [6] were 840 nM and over 2500 nM, respectively. Besides, the Ki worked out at 37 nM in assay [2], 310 nM in assay [3], 530 nM in assay [5] and 170 nM in assay [7].

With `C[N+](C)(C)CC#CCOC(=O)Nc1cccc(Cl)c1.[Cl-]`, the Ki turned out to be 18 nM in [2], 460 nM in assay [17], 600 nM in [7] and 500 nM in assay [18]. The EC50 in assay [14] is 6500 nM; in assay [6], at least 3900 nM. The figures for the Ratio in assay [8] and in [9] were 28 and 0.8, respectively. Further, the ED50 in assay [11], in assay [12] and in assay [13] was over 63 µmol/kg throughout.

Regarding `C=CCn1ncc(C2CCCNC2)n1` (single isomer, unassigned; (+)) [listing 2 of 2 here], the Ratio in assay [8] came to 4.2; in [9], 1.6. Further, the ED50 in assay [11], in assay [12] and in assay [13] was over 260 µmol/kg throughout.
